Test system: MS2 coat protein
Assay: apparent Kd, MS2 coat protein; higher = weaker binding; RNA-MaP array; FMN 200 µM where present
Summary of the method: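 SNAP-549-labelled MS2 coat protein, doubled from 0.7 or 1.5 nM to 3 µM, was titrated over designs transcribed by stalled E. coli RNA polymerase on Illumina sequencing-chip clusters. Titrations were run without and then with constant ligand in 100 mM Tris-HCl pH 7.5, 80 mM KCl, 4 mM MgCl2, BSA, DTT, yeast tRNA and Tween-20. The apparent Kd is the median of filtered per-cluster fits to green signal normalised to red-channel RNA signal and control-cluster median Fmax.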

[1] = designed as: ON switch for flavin mononucleotide, no ligand
[2] = ligand present: flavin mononucleotide, designed as: ON switch for flavin mononucleotide
[3] = designed as: OFF switch for flavin mononucleotide, no ligand
[4] = ligand present: flavin mononucleotide, designed as: OFF switch for flavin mononucleotide

Sequence | apparent Kd [1] [µM] | apparent Kd [2] [µM] | apparent Kd [3] [µM] | apparent Kd [4] [µM]
AGCGGGUGGGUAGGAUAUGGCUAUGUCUCAUUGCUAGAAGGACCAGCUGCUACAUGAGGAUCACCCAUGUCGUAGUGCACCCAG | 0.195 | 0.0127 | – | –
UUUGUUUUGGUAGGAUAUACUUUUAAUUUCUCUUUCCUUACAUGAGGAUCACCCAUGUUUACAUUGUAGAAGGACCACUUUGUU | – | – | 0.0218 | 0.0192
UUUUACAUAGGAUAUAGUUUGUUGUACAUGAGGAUCACCCAUGUUGUUGGUUGUGCUGUUCUAGAAGGAUGUUUCU | – | – | 0.0444 | 0.0338
UGAACGUUAGGAUAUACAUGAGGAUCACCCAUGUGUUAUGAGCAAUCAUCGAUAUGUUGUAGAAGGAACGCGCG | – | – | 0.0249 | 0.0263
UUUCAGCUCACAUGAGGAUCACCCAUGUCGGUUCGCCCGGACAGAAGGCACCCAUGACAAUGCGGUGAGGAUAUGUCAGCAAGG | 0.193 | 0.0193 | – | –
GUAGAGUAAGGAUAUACUGAAUAGGAUAGAAUGGUUAGAAAGUAGAAGGUACAUGAGGAUCACCCAUGUAAUGU | – | – | 0.0203 | 0.0197
UGGAUGGUAUGAGGAUAUGCGCGCGACACGCGCGCAGAAGGCAUGUCAAUAGACAUGAGGAUCACCCAUGUAUUAUCCAUCCAA | 0.201 | 0.0148 | – | –
AGGUAAACCACAGGAUAUGGCUAGCAUAGCUAGCCAGAAGGGUGGUCGUAACCAUGUAAAUACAUGAGGAUCACCCAUGUAUCC | 0.0898 | 0.036 | – | –
GUAUGGAGUACAGGAUAUGUAAGUUUUAAGUGUAUUGGUUAUUACUUAACAACAGAAGGGUAUUACAUGAGGAUCACCCAUGUA | 0.0134 | 0.011 | – | –
CUCUAUCAUGUAGGAUAUGCGUGUCGAAGCUAUGCAGAAGGACAUGAGGAUCACCCAUGUCUUACUGUCUGCGGACGGACAGGG | – | – | 0.0224 | 0.0539
UGUCAUUUACAGAAGGGUAGUUGGGUUAUACAUGAGGAUCACCCAUGUUAUACAGGAUAUGUGUAAAGUUAUUAUUAAAGUACA | – | – | 0.0301 | 0.036
AAAAGUUGAGGAUAUGGCUAUUUGGACAUGAGGAUCACCCAUGUGUCUAUGGCCCGGGUGCCAGAAGGUGAUUACU | – | – | 0.0922 | 0.0943
UGUAUCUAGUAAGGAUAUACUAUUGAUUCAAUUGUAGAAGGUACAGACAUGAGGAUCACCCAUGUAGUUAUGGAUAUUAGAUAU | 0.0741 | 0.0423 | – | –
UAUGAAUAGCAAGGAUAUUGAUAACAUGAGGAUCACCCAUGUAAUUGAUCGAGUUAGAUCAGUUACAAGAAGGUGCAAUUGAUU | 0.053 | 0.557 | – | –
GCACUCAAGUUAGGAUAUGGAUCGGAAAACGAUCCAGAAGGAAUAUGGGAACAUGAGGAUCACCCAUGUUCCACAAACGAGUGC | 0.0409 | 0.0221 | – | –
UGUUGUAUUACAGGAUAUCUAGUAUAUUUAUUUAGAGAAGGGUAUUCACAUGAGGAUCACCCAUGUAUAUACGAGGAAGUUGUG | 0.0411 | 0.0402 | – | –
AUGUAGCUAGGAUAUACAUAGAUACAGAUUCAUGUAGAACUACAUGAGGAUCACCCAUGUAGAAGGAGCUAAAA | – | – | 0.0287 | 0.0504
GCACGGCAUGUAGGAUAUCGAGCUCCGGGAGCUCGAGAAGGACAUGAGGAUCACCCAUGUGCUCACAGUGAGUGAGUGCUGUGC | – | – | 0.0197 | 0.0388
GCCUCACAUGAGGAUCACCCAUGUCAGGAUAUAGGAGACGGUAGCUUUGCUGCCUUCGCUAGAAGGGACUGGCU | – | – | 0.0335 | 0.0554
ACAGAGGCUGACAUGAGGAUCACCCAUGUUAGAUUGUUAUGUCAGGAUAUUAUCUGGCAACCAGAUGAGAAGGGACCCUCUGUG | 0.0226 | 0.00754 | – | –
GGUGGACAUGAGGAUCACCCAUGUGAGGAUAUCGGCUGGCUAGCGGCGGACGGCUGCUCGAGAAGGCGCAUUGU | – | – | 0.0906 | 0.137
AAAUUAAGUGUGAGGAUAUGCUGGUCCUUAGAUCAGCAGAAGGCACAUGAGGAUCACCCAUGUAAUAUAUUUAA | – | – | 0.0389 | 0.193
CGGCCCGAUCGAGGAUAUAAGUCUAGGACAUGAGGAUCACCCAUGUAUGUCUUAGAAGGCGAUCGGGCCAGCCUGUUACAGGCA | 0.0285 | 0.00643 | – | –
CUAUCGCAAGGAUAUACAUGAGGAUCACCCAUGUGGAAGAAUGGCCCAAAUCUAACAUGUAGAAGGUGCUAAAA | – | – | 0.0406 | 0.0649
CUUUAGUGAGGAUAUCAGUAGUAAUACAAUAGUAUUACUACUGAGAAGGCACAUGAGGAUCACCCAUGUUCUUC | – | – | 0.0173 | 0.05
GUCAGCUCGUGAGGAUAUACAUGUGCUGGAAACAGCACUAAUAGAAUCACAUGAGGAUCACCCAUGUAGAAGGCACGAGCUGAU | – | – | 0.0169 | 0.0408
GGAACGCUUGACAUGAGGAUCACCCAUGUUAGAUUGUUAUGUCAGGAUAUAGUCUAGAAACUAGACUAGAAGGGAUAUGUUUCU | 0.428 | 0.0877 | – | –
AUUAUUUAAGUCAGGAUAUCGUAUUUAUUUAAAUACGAGAAGGGACAUGAGGAUCACCCAUGUAAUAAAUUUUU | – | – | 0.0169 | 0.0229

Sequence | apparent Kd [1] [µM] | apparent Kd [2] [µM] | apparent Kd [3] [µM] | apparent Kd [4] [µM]
UUUUAGCUAGGAUAUACAUUUUUUUUAUUAUCCUCAUUAUUACAUGAGGAUCACCCAUGUAGAAGGAGCAUUUU | – | – | 0.237 | 0.313
GCCUGAUCAACUCUAGGCCCAGACAGAAGGGCACACGGUCUAAGUCACAUGAGGAUCACCCAUGUGCAGGAUAUGUCUCGACUC | – | – | 0.00803 | 0.0214
CAUAAACAUGAGGAUCACCCAUGUGAGGAUAUGAUAUUACUAGGACGGCUGUAAUCAAUCAGAAGGCACAUCUU | – | – | 0.0185 | 0.0375
UGUGUGAGACAGGAUAUGCCAGAUGUAUUACUGGUAGAAGGGUCUACAUGAGGAUCACCCAUGUGGCCGGCCGG | – | – | 0.0271 | 0.0618
GACAUGGUCCAGAAGGGCUAUUUAUUUAAGUAUGAUUUAGAACAGCAUAGCAGGAUAUGGCUAACAUGAGGAUCACCCAUGUUC | 0.0201 | 0.0133 | – | –
AUAUCCUAGAUAGGAUAUACUGAGGUUGAAUGGGUAGAAGGAUCGUUAGGGUGGACUACAUGAGGAUCACCCAUGUUGUUUAUU | 0.213 | 0.208 | – | –
ACCUCACAUGAGGAUCACCCAUGUUAGGAUAUCUCGGCGCCCUGCAGGCAGUGGCACCAGAGAAGGAACGUGCA | – | – | 0.0225 | 0.0253
GACAUACAUGAGGAUCACCCAUGUUCAGAAGGGCAAGGAUAUGUGUGGAAACCAUACUAUACAGAAGGUGUCUGUC | 0.0347 | 0.0203 | – | –
GCACGGUAAGUGAGGAUAUACCUCUGGAUACAGAGGUAGAAGGCACAUGAGGAUCACCCAUGUCCUAGCCGUGC | – | – | 0.0367 | 0.271
CAGUACUGAGGAUAUACAUGAGGAUCACCCAUGUGUUCCAGCUAGGAAUCUAGCAAAAGUAGAAGGCAGUACUG | – | – | 0.0259 | 0.449
AUCAGCUCGACAGGAUAUACGUCACUGCGUCAGCAGUGUGGUAAGAUCACAUGAGGAUCACCCAUGUAGAAGGGACGAGCUGAU | – | – | 0.0121 | 0.0563
AUUAUUAUAUUAUACAUGAGGAUCACCCAUGUUAUAAGUCAUGAGGAUAUGGUUAUGUAGAUUUGCCAGAAGGCAUUUAACUUA | 0.0149 | 0.00991 | – | –
GAUGAUCGGUGAGGAUAUUUUAUAACGUUUUUGAAAGAAGGCACUGACAUGAGGAUCACCCAUGUGAGUCCUCAUCUUGAAAUA | – | – | 0.018 | 0.0356
GUGUGCAGAGGAUAUACAUAGGAAUAUAAUAUAAUAUAAUUACAUGAGGAUCACCCAUGUAGAAGGCUGAGUGU | – | – | 0.0238 | 0.0268
GGAUGACACAGUCAUCCAAUACGAACAUGAGGAUCACCCAUGUAGGAUAUGCUACUCAAAGAGUAGCAGAAGGACAUGUGCCUU | – | – | 0.0391 | 0.257
AUUAUUUAAGUCAGGAUAUCGUAUUUAUUUAAAUACGAGAAGGGACAUGAGGAUCACCCAUGUAAUAAAUUUUA | – | – | 0.0142 | 0.0204
CCAGCGUAUGUGAGGAUAUGCUGGUCCUUGGAUCAGCAGAAGGCACAUGAGGAUCACCCAUGUGAGAGCGUUGG | – | – | 0.0257 | 0.197
AUGCUUUUUGUAGGAUAUACAUACGGUACGUAUGUAGAAGGACAUGAGGAUCACCCAUGUAAAUUAUUAUUAAAUAUCAUACUU | – | – | 0.0127 | 0.0123
UGUCGGAGCAGAGGAUAUUACAUGAGGAUCACCCAUGUAUGAACCAAUAGCUGCAAACAGCAAUGUAAGAAGGCUGCUCCGACA | – | – | 0.0124 | 0.162
AAGCGGGUCUUCAGGGUAAUGAACAUGAGGAUCACCCAUGUGCAGGAUAUGACGGAUCCGCACCGUCAGAAGGGCACUAAGUAC | – | – | 0.0246 | 0.0699
UUACCUCAUGAGAAGGACAUGAGGAUCACCCAUGUAGGAUAUCGUGGAAGACUGGUAUUGAAUCUUCGGAUUCAAUACCUGUCU | 0.317 | 0.0157 | – | –
GCGUAACAUGAGGAUCACCCAUGUACCCGAGAAUUCGGGUGUAGAAGGGUGACCGGUCGUUUGGCACAGGAUAUACACGUUGUG | 0.0301 | 0.0168 | – | –
CCGCAAAUGCAGGAUAUCGUAUCGGAAACGAUACGAGAAGGGUAAACAUGAGGAUCACCCAUGUUCCUUAACGG | – | – | 0.0179 | 0.017
UGGUACUAGGGAGGAUAUGGGAAGAUACAUGAGGAUCACCCAUGUUUAAUAAUGCCGAGAGGCAACUAGAAGGCCCUAGUACCU | 0.253 | 0.0139 | – | –
CGCACUGAUAGAGGAUAUGUUUUACAUGAGGAUCACCCAUGUGUACAAGGAUUAAUAUAUAAGUAACAGAAGGCUAUUUGUGCG | – | – | 0.00655 | 0.00585
UUUUAGACAGGAUAUACAUUUUUUUAUUUAUUUAUAAUAUUACAUGAGGAUCACCCAUGUAGAAGGGUCAUUUU | – | – | 0.0393 | 0.0312
UCCCUGUGAGGAUAUCUCGUUCCGGUGAAAUUAGCUAGAUGGGAGAAGGCACAUGAGGAUCACCCAUGUGACGA | – | – | 0.022 | 0.0266

From the EternaBench riboswitch data
